Reference: ChEMBL document CHEMBL4387780, “Molecular and cellular studies evaluating a potent 2-cyanoindolizine catechol diether NNRTI targeting wildtype and Y181C mutant HIV-1 reverse transcriptase” (Bioorg Med Chem Lett, 2019)
Converted amounts (≈) assume the structure as drawn.

Columns and labels:
[1] = tested on: Human immunodeficiency virus 1; assay: Antiviral activity against wild-type HIV1 NL4-3 infected in human MT2 cells measured 5 days post-infection by MTT assay; conditions: for EC50: Human immunodeficiency virus 1, NL4-3, MT2, 5 days
[2] = Cytotoxicity against human MT2 cells infected with wild-type HIV1 NL4-3 measured 48 hrs by MTT assay; assay type: cell-based
[3] = tested on: Human immunodeficiency virus 1; assay: Antiviral activity against HIV1 NL4-3 harboring Y181C mutant infected in human MT2 cells measured 5 days post-infection by MTT assay
[4] = Solubility of the compound in water at pH 7; assay type: physicochemical
[5] = Cytotoxicity against human MT2 cells infected with HIV1 NL4-3 harboring Y181C mutant measured 48 hrs by MTT assay; assay type: cell-based
[6] = target: Human immunodeficiency virus type 1 reverse transcriptase (Human immunodeficiency virus 1, UniProt Q72547, Y181C); assay: Inhibition of recombinant HIV1 reverse transcriptase p66/p51 Y181C mutant expressed in Escherichia coli BL21 (DE3) pLysS cells preincubated followed by primer/template addition and measured after 30 mins by picogreen dye-based fluorescence assay
Summary of the method: (§1)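 RT pre-incubated with inhibitor at increasing concentrations to allow binding. Reaction started by adding substrate and co-substrates, run 30 min at 10 nM active-site RT, then quenched with EDTA. dsDNA product read as RFU with PicoGreen dye. Each concentration in triplicate, with a pre-quenched negative control. IC50 from a quadratic inhibition curve fit.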

[7] = target: Human immunodeficiency virus type 1 reverse transcriptase (Human immunodeficiency virus 1, UniProt Q72547); assay: Inhibition of recombinant HIV1 reverse transcriptase p66/p51 expressed in Escherichia coli BL21 (DE3) pLysS cells preincubated followed by primer/template addition and measured after 30 mins by picogreen dye-based fluorescence assay
Summary of the method: as §1

[8] = Human immunodeficiency virus 1, NL4-3, MT2, 5 days, read-out: EC50

Structure (SMILES) | EC50 [1] [nM] | CC50 at 48 h [2] [nM] | EC50 [3] | EC50 [3, 8] [nM] | solubility [4] [µg/mL] | Activity [1] | CC50 at 48 h [5] [nM] | IC50 [6] [nM] | Activity [3] | IC50 [7] [nM]
Cc1ccnc2c1NC(=O)c1cccnc1N2C1CC1 [NEVIRAPINE] | 300 | > 100000 | Not Active |  |  |  |  |  |  | 
Cc1cc(/C=C/C#N)cc(C)c1Nc1ccnc(Nc2ccc(C#N)cc2)n1 [RILPIVIRINE] |  | 8000 |  | […] |  |  |  |  |  | 
Cc1cc(C#N)cc(C)c1Oc1nc(Nc2ccc(C#N)cc2)nc(N)c1Br [ETRAVIRINE] |  |  |  |  | < 1 |  |  |  |  | 
N#Cc1cc2c(Oc3ccc(F)cc3OCCn3ccc(=O)[nH]c3=O)cc(F)cn2c1 | 4.7 | 90000 |  | 3.2 | 43.8 (≈ 103 µM) | Dose-dependent effect | 55000 | 5.5 | Dose-dependent effect | 4.5
